Results of several laboratories.
Lines come from different studies, so protocols differ.
Target: Casein kinase I isoform gamma-1 (CSNK1G1, Homo sapiens, UniProt Q9HCP0)

SMILES	observed	action	method	tested at	measurement	result
CS(=O)(=O)N1CCCC(NC(=O)[C@H](CCC2CCCCC2)NC(=O)c2ccc(CNc3ncnc4c3nnn4-c3ccccc3)cc2)C1 (some centres unmarked)	cell-free assay	–	competition with immobilised ligand	0.1 µM	remaining binding	100%
COc1cc(Cl)c(C(=O)N[C@@H](CN[C@H]2CC[C@@H](N)CC2)Cc2ccc(C#N)cc2)cc1-c1ccc(CN[C@H](C)c2ccc(C)cc2)o1	enzyme activity	inhibitor	–	1 µM	remaining activity	87%
O=C1Nc2ccc(Cl)cc2C1=Cc1cc(Cl)c(O)c(Cl)c1	cell-free assay	–	–	0.5 µM	remaining signal	89%
CCC(=O)N[C@@H]1CC[C@H](C(=O)N(C)c2ccc(-c3nc4ccccc4o3)cc2)C1	cell-free assay	–	competition with immobilised ligand	1 µM	remaining binding	100%
CC(C)(C)c1nc(-c2cccc(NS(=O)(=O)c3c(F)cccc3F)c2F)c(-c2ccnc(N)n2)s1	enzyme activity	inhibitor	radiometric	1 µM	remaining activity	96%
CC(C)(O)c1cncc(-c2nc3ccc(F)cc3n2C2CC2)c1	cell-free assay	–	competition with immobilised ligand	1 µM	remaining binding	100%
CNC(=O)c1cc(Oc2ccc(NC(=O)Nc3ccc(Cl)c(C(F)(F)F)c3)cc2)ccn1	enzyme activity	inhibitor	–	10 µM	inhibition	-13%
N#CCCc1ccc2c(c1)-c1[nH]c3ccc([N+](=O)[O-])cc3c1CC(=O)N2	cell-free assay	–	–	0.5 µM	remaining signal	81.6%
C[C@H](c1cccc(C#N)c1)n1cc(Cl)cc(C(N)=O)c1=N	cell-free assay	–	competition with immobilised ligand	1 µM	remaining binding	96%
Cc1ccc(Nc2nccc(N(C)c3ccc4c(C)n(C)nc4c3)n2)cc1S(N)(=O)=O	enzyme activity	inhibitor	–	0.3 µM	inhibition	-27%
CN1CC(Oc2cnc(C#N)cc2-c2ccn3nc(NC(=O)C4CC4)cc3c2)C1	enzyme activity	inhibitor	–	1 µM	inhibition	-3%
Cn1nc(C(F)(F)F)cc1-c1cnc(N2CCc3cc(S(=O)(=O)Nc4c(F)cc(Cl)cc4F)cc(N4CCCC4=O)c32)nc1	cell-free assay	–	competition with immobilised ligand	1 µM	remaining binding	100%
COc1cc2c(Nc3ccc(Br)cc3F)ncnc2cc1OCC1CCN(C)CC1	cell-free assay	–	–	0.5 µM	remaining signal	100%
O=C(Nc1cnn(-c2csc(C(=O)NC3COC3)c2)c1)Nc1ccccc1Cl	enzyme activity	inhibitor	–	5 µM	remaining activity	99%
Cc1cnc(NC2CCOCC2)nc1-n1cnc(C(=O)NC(CN)c2cc(F)cc(Cl)c2)c1 (centres unmarked)	enzyme activity	inhibitor	radiometric	1 µM	remaining activity	66%
CCS(=O)(=O)c1cc2cc(C[C@@](O)(CC(C)(C)c3ccc(F)cc3C(N)=O)C(F)(F)F)[nH]c2cn1	cell-free assay	–	competition with immobilised ligand	1 µM	remaining binding	100%
COc1cc2ncnc(Nc3ccc(Oc4ccccc4)c(C)c3C)c2cc1OC	enzyme activity	inhibitor	–	1 µM	inhibition	0%
C=CC(=O)Nc1cc(Nc2nccc(Nc3cc(Cl)c(F)cc3C(C)(C)O)n2)c(OC)cc1N1CC[C@@H](N(C)C)C1	enzyme activity	inhibitor	–	1 µM	inhibition	15%
Cc1ccc(C(=O)Nc2ccc(CN3CCN(C)CC3)c(C(F)(F)F)c2)cc1C#Cc1cnc2cccnn12	enzyme activity	inhibitor	–	23.5 nM	remaining activity	89%
Cc1ccc(NC(=O)c2ccc(C)c(C(F)(F)F)c2)cc1C#Cc1nn(C2CCC(O)CC2)c2ncnc(N)c12 (centres unmarked)	cell-free assay	–	–	10 µM	remaining signal	83%
